# “Also recorded” adds a separate entry of the source.
# Tests used:
# [1] = Humanized time-integrated activity coefficients; format: in vivo, rhesus macaques
# In short: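 Six rhesus macaques (3 female, 3 male) received the radiolabelled test compound intravenously, followed by whole-body PET/CT. Organ activity came from 3D VOIs drawn on PET images. Time–activity curves were fitted mono-exponentially, or by a linear fit of log activity for one animal with two scans. Coefficients were scaled by human/macaque whole-body-normalised organ mass ratios, using CT-derived macaque organ masses and the OLINDA/EXM 73.7-kg adult male model.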
# [2] = format: in vivo, rhesus macaques
# In short: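 Six rhesus macaques (3 female, 3 male), fasted overnight, under isoflurane anaesthesia, received test compound i.v. at 165.4 ± 28.5 MBq (21.8±5.9 MBq/kg) in 5 mL over 2 min. Venous samples (0.5 mL) were taken from the second saphenous cannula at 10, 20, 40, 60, 90 s and 2–180 min. Radioactivity in whole blood and plasma was gamma-counted and expressed as %ID/mL.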
# rhesus macaques = assay: ECG monitoring for acute toxicity during PET imaging; format: in vivo
# In short: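 Animals were anaesthetised (atropine 0.04 mg/kg i.m.; telazole or ketamine i.m.; isoflurane 1.0–3.0% in oxygen), intubated, mechanically ventilated and kept at 37±0.8°C. ECG, blood pressure, pulse oximetry and respiration rate were monitored throughout the imaging study after i.v. radiotracer.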
# [3] = Dynamic and whole-body PET imaging of pharmacokinetics and biodistribution; format: in vivo, rhesus macaques
# In short: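 ECAT HR+ scanner; 10-min transmission scan, then i.v. radiotracer (165.4 ± 28.5 MBq). Lower thorax to upper abdomen was imaged dynamically for 0–30 min in 2D mode, 29 frames (20×15 s, 5×1 min, 4×5 min). Three whole-body static scans followed at 40, 100 and 170 min (3-min transmission, 5-min emission, 4–5 beds). OSEM reconstruction with attenuation, scatter, random and dead-time correction. 3D VOIs gave organ %ID/g time–activity curves.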
# [4] = Radio-HPLC analysis of radiolabeled metabolites in blood plasma and urine; format: in vivo, rhesus macaques
# In short: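 Plasma was ultrafiltered, then run on radio-HPLC (Supelcogel C-610H column, 20 mM phosphoric acid, 0.5 mL/min, UV plus radioactivity detection). Peaks were identified with cold fluorocitrate and fluoride standards, and fractions were taken from peak areas. Urine was collected by Foley catheter, which was clamped until after the second whole-body scan. It was collected at 120–150 min, gamma-counted and analysed by the same HPLC.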
smiles,measurement,setting,value
"O=C(O)C[18F] [^18F-FACE, ^18F-fluoroacetate]","Humanized residence time, Gall bladder","[1]; All, Mean±SD",0.011 ± 0.005 h
same,"Humanized residence time, Heart","[1]; All, Mean±SD",0.034 ± 0.017 h
same,"Humanized residence time, Intestines","[1]; All, Mean±SD",0.319 ± 0.134 h
same,"Humanized residence time, Kidneys","[1]; All, Mean±SD",0.044 ± 0.013 h
same,"Humanized residence time, Liver","[1]; All, Mean±SD",0.209 ± 0.171 h
same,"Humanized residence time, Remainder of body","[1]; All, Mean±SD",1.751 ± 0.363 h
same,"Humanized residence time, Gall bladder","[1]; Female, Mean±SD",0.016 ± 0.002 h
same,"Humanized residence time, Heart","[1]; Female, Mean±SD",0.024 ± 0.013 h
same,"Humanized residence time, Kidneys","[1]; Female, Mean±SD",0.041 ± 0.016 h
same,"Humanized residence time, Liver","[1]; Female, Mean±SD",0.132 ± 0.082 h
same,"Humanized residence time, Remainder of body","[1]; Female, Mean±SD",1.724 ± 0.549 h
same,"Humanized residence time, Gall bladder","[1]; Male, Mean±SD",0.007 ± 0.002 h
same,"Humanized residence time, Heart","[1]; Male, Mean±SD",0.043 ± 0.016 h
same,"Humanized residence time, Intestines","[1]; Male, Mean±SD",0.400 ± 0.154 h
same,"Humanized residence time, Kidneys","[1]; Male, Mean±SD",0.047 ± 0.012 h
same,"Humanized residence time, Liver","[1]; Male, Mean±SD",0.287 ± 0.220 h
same,"Humanized residence time, Remainder of body","[1]; Male, Mean±SD",1.778 ± 0.159 h
same,"Humanized residence time, Gall bladder","[1]; animal 1, male",0.006 h
same,"Humanized residence time, Heart","[1]; animal 1, male",0.048 h
same,"Humanized residence time, Kidneys","[1]; animal 1, male",0.061 h
same,"Humanized residence time, Liver","[1]; animal 1, male",0.505 h
same,"Humanized residence time, Remainder of body","[1]; animal 1, male",1.706 h
same,"Humanized residence time, Intestines","[1]; animal 1, male, assigned in thirds to small, upper large, lower large intestine",0.235 h
same,"Humanized residence time, Gall bladder","[1]; animal 2, male",0.009 h
same,"Humanized residence time, Heart","[1]; animal 2, male",0.057 h
same,"Humanized residence time, Intestines","[1]; animal 2, male",0.426 h
same,"Humanized residence time, Kidneys","[1]; animal 2, male",0.038 h
same,"Humanized residence time, Liver","[1]; animal 2, male",0.290 h
same,"Humanized residence time, Remainder of body","[1]; animal 2, male",1.668 h
same,"Humanized residence time, Heart","[1]; animal 3, male",0.025 h
same,"Humanized residence time, Intestines","[1]; animal 3, male",0.540 h
same,"Humanized residence time, Kidneys","[1]; animal 3, male",0.043 h
same,"Humanized residence time, Liver","[1]; animal 3, male",0.065 h
same,"Humanized residence time, Remainder of body","[1]; animal 3, male",1.960 h
same,"Humanized residence time, Gall bladder","[1]; animal 4, female",0.017 h
same,"Humanized residence time, Heart","[1]; animal 4, female",0.039 h
same,"Humanized residence time, Intestines","[1]; animal 4, female",0.261 h
same,"Humanized residence time, Kidneys","[1]; animal 4, female",0.032 h
same,"Humanized residence time, Liver","[1]; animal 4, female",0.226 h
same,"Humanized residence time, Remainder of body","[1]; animal 4, female",1.138 h
same,"Humanized residence time, Gall bladder","[1]; animal 5, female",0.014 h
same,"Humanized residence time, Heart","[1]; animal 5, female",0.016 h
same,"Humanized residence time, Intestines","[1]; animal 5, female",0.256 h
same,"Humanized residence time, Kidneys","[1]; animal 5, female",0.059 h
same,"Humanized residence time, Liver","[1]; animal 5, female",0.078 h
same,"Humanized residence time, Remainder of body","[1]; animal 5, female",1.804 h
same,"Humanized residence time, Heart","[1]; animal 6, female",0.017 h
same,"Humanized residence time, Intestines","[1]; animal 6, female",0.196 h
same,"Humanized residence time, Kidneys","[1]; animal 6, female",0.030 h
same,"Humanized residence time, Liver","[1]; animal 6, female",0.093 h
same,"Humanized residence time, Remainder of body","[1]; animal 6, female",2.228 h
same,"blood clearance half-time, fast phase","[2]; i.v., bi-exponential, fast phase between 3 and 18 min",4 min
same,"blood clearance half-time, slow phase","[2]; i.v., bi-exponential, slow phase until 180 min",250 min
same,partition of radioactivity in the blood: plasma,[2]; stable throughout the study,70%
same,partition of radioactivity in the blood: red blood cells,[2]; stable throughout the study,30%
same,"changes in ECG (cardiac rhythm, electrical activity)",rhesus macaques; administration to 180 min post-injection,None of the animals injected with ^18F-FACE demonstrated any significant changes in cardiac rhythm or electrical activity patterns; also recorded: no significant changes to the ECG
same,ECG PR,rhesus macaques; time 1 min,0.11 ± 0.01 s
same,ECG QRS,rhesus macaques; time 1 min,0.05 ± 0.01 s
same,ECG QT,rhesus macaques; time 1 min,0.35 ± 0.04 s
same,ECG ST,rhesus macaques; time 1 min,0.80 ± 0.45 s
same,ECG p,rhesus macaques; time 1 min,0.04 ± 0.01 s
same,Heart rate,rhesus macaques; time 1 min,88±8 per minute
same,ECG PR,rhesus macaques; time 2 min,0.11 ± 0.01 s
same,ECG QRS,rhesus macaques; time 2 min,0.04 ± 0.00 s
same,ECG QT,rhesus macaques; time 2 min,0.34 ± 0.05 s
same,ECG ST,rhesus macaques; time 2 min,1.00 ± 0.50 s
same,ECG p,rhesus macaques; time 2 min,0.04 ± 0.00 s
same,Heart rate,rhesus macaques; time 2 min,88±8 per minute
same,ECG PR,rhesus macaques; time 5 min,0.11 ± 0.02 s
same,ECG QRS,rhesus macaques; time 5 min,0.04 ± 0.01 s
same,ECG QT,rhesus macaques; time 5 min,0.35 ± 0.04 s
same,ECG ST,rhesus macaques; time 5 min,0.95 ± 0.51 s
same,ECG p,rhesus macaques; time 5 min,0.04 ± 0.01 s
same,Heart rate,rhesus macaques; time 5 min,88±7 per minute
same,ECG PR,rhesus macaques; time 16 min,0.10 ± 0.01 s
same,ECG QRS,rhesus macaques; time 16 min,0.04 ± 0.00 s
same,ECG QT,rhesus macaques; time 16 min,0.34 ± 0.04 s
same,ECG ST,rhesus macaques; time 16 min,0.80 ± 0.41 s
same,ECG p,rhesus macaques; time 16 min,0.05 ± 0.01 s
same,Heart rate,rhesus macaques; time 16 min,87±6 per minute
same,ECG PR,rhesus macaques; time 32 min,0.11 ± 0.01 s
same,ECG QRS,rhesus macaques; time 32 min,0.04 ± 0.00 s
same,ECG QT,rhesus macaques; time 32 min,0.34 ± 0.03 s
same,ECG ST,rhesus macaques; time 32 min,0.60 ± 0.38 s
same,ECG p,rhesus macaques; time 32 min,0.05 ± 0.01 s
same,Heart rate,rhesus macaques; time 32 min,89±7 per minute
same,ECG PR,rhesus macaques; time 60 min,0.11 ± 0.01 s
same,ECG QRS,rhesus macaques; time 60 min,0.04 ± 0.01 s
same,ECG QT,rhesus macaques; time 60 min,0.34 ± 0.04 s
same,ECG ST,rhesus macaques; time 60 min,0.70 ± 0.54 s
same,ECG p,rhesus macaques; time 60 min,0.04 ± 0.00 s
same,Heart rate,rhesus macaques; time 60 min,89±7 per minute
same,ECG PR,rhesus macaques; time 90 min,0.11 ± 0.01 s
same,ECG QRS,rhesus macaques; time 90 min,0.04 ± 0.00 s
same,ECG QT,rhesus macaques; time 90 min,0.34 ± 0.03 s
same,ECG ST,rhesus macaques; time 90 min,0.70 ± 0.54 s
same,ECG p,rhesus macaques; time 90 min,0.04 ± 0.01 s
same,Heart rate,rhesus macaques; time 90 min,87±5 per minute
same,ECG PR,rhesus macaques; time 120 min,0.11 ± 0.01 s
same,ECG QRS,rhesus macaques; time 120 min,0.05 ± 0.01 s
same,ECG QT,rhesus macaques; time 120 min,0.33 ± 0.03 s
same,ECG ST,rhesus macaques; time 120 min,0.60 ± 0.38 s
same,ECG p,rhesus macaques; time 120 min,0.04 ± 0.01 s
same,Heart rate,rhesus macaques; time 120 min,88±3 per minute
same,ECG PR,rhesus macaques; time 180 min,0.10 ± 0.01 s
same,ECG QRS,rhesus macaques; time 180 min,0.04 ± 0.00 s
same,ECG QT,rhesus macaques; time 180 min,0.34 ± 0.03 s
same,ECG ST,rhesus macaques; time 180 min,0.85 ± 0.63 s
same,ECG p,rhesus macaques; time 180 min,0.04 ± 0.01 s
same,Heart rate,rhesus macaques; time 180 min,93±8 per minute
same,accumulation in the myocardium,[3]; PET,Some accumulation
same,accumulation or retention in the brain,[3]; PET,No significant accumulation or retention
same,uptake of radioactivity (free ^18F-fluoride) in bones / skeletal structures,"[3]; PET, over 2 to 3 h post-injection",insignificant; also recorded: limited
same,radioactivity concentration in liver,[3]; at 5 min,0.040 % ID/g
same,level of radioactivity in the blood,[3]; within 5 min after i.v. injection,0.040±0.02 % ID/g
same,^18F-fluorocitrate anabolite,[4]; 3-h study,not detectable
same,fraction of total radioactivity in urine as ^18F-FACE,[4]; urine collected at 120–150 min,72.4%
same,fraction of total radioactivity in urine as ^18F-fluoride,[4]; urine collected at 120–150 min,27.6%

# — publication PMC3902791 (Molecular imaging and biology : MIB : the official …, 2012)
